The source made the active and inactive calls. The calls are words filed in the database; no cut-off is given here.
What was measured:
[1] = test system: SMMC-7721; assay: Induction of apoptosis in human SMMC7721 cells assessed as late apoptotic cells at 2.5 uM after 48 hrs by Annexin-V-FITC/propidium iodide staining based flow cytometric method (reference value: 1.17%); assay type: functional
[2] = test system: SMMC-7721; assay: Upregulation of DLD mRNA expression in human SMMC7721 cells at 8 uM by RT-qPCR analysis; assay type: functional, cell-based
How it was run: (§1)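 Cells exposed to 8 μM; target mRNA quantified by RT-qPCR normalized to actin; means ± SD, n = 3.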

[3] = test system: SMMC-7721; assay: Induction of apoptosis in human SMMC7721 cells assessed as early apoptotic cells at 10 uM after 48 hrs by Annexin-V-FITC/propidium iodide staining based flow cytometric method (reference value: 2.27%); assay type: functional
[4] = test system: SMMC-7721; assay: Antimetastatic activity against human SMMC7721 cells assessed as reduction in cell invasion at 2 uM after 48 hrs using crystal violet staining by matrigel based fluorescence microscopic analysis relative to control; assay type: functional
How it was run: (§2)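 Transwell invasion: filter (8 μm pore) coated with matrigel for 2 h at 37 °C; 2 × 10^4 cells seeded in serum-free RPMI on upper surface with test agent 48 h; 10% FBS medium in lower chamber. Non-invaded cells swabbed off; invaded cells crystal violet stained, counted in five random fields by fluorescence microscopy. Paclitaxel 100 nM positive control; means ± SD, n = 3.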

[5] = test system: SMMC-7721; assay: Antimetastatic activity against human SMMC7721 cells assessed as reduction in cell invasion at 1 uM after 48 hrs using crystal violet staining by matrigel based fluorescence microscopic analysis relative to control; assay type: functional; how it was run: as §2
[6] = test system: SMMC-7721; assay: Down regulation of NNMT mRNA expression in human SMMC7721 cells at 8 uM by RT-qPCR analysis; assay type: functional, cell-based; how it was run: as §1
[7] = test system: SMMC-7721; assay: Antimetastatic activity against human SMMC7721 cells assessed as reduction in cell invasion at 0.5 uM after 48 hrs using crystal violet staining by matrigel based fluorescence microscopic analysis relative to control; assay type: functional; how it was run: as §2
[8] = test system: SMMC-7721; assay: Induction of apoptosis in human SMMC7721 cells assessed as live cells at 10 uM after 48 hrs by Annexin-V-FITC/propidium iodide staining based flow cytometric method (reference value: 95.75%); assay type: functional
[9] = test system: SMMC-7721; assay: Induction of apoptosis in human SMMC7721 cells assessed as early apoptotic cells at 2.5 uM after 48 hrs by Annexin-V-FITC/propidium iodide staining based flow cytometric method (reference value: 2.27%); assay type: functional
[10] = test system: SMMC-7721; assay: Cell cycle arrest in human SMMC7721 cells assessed as increase in G1 population at 2.5 to 5 uM after 48 hrs by propidium iodide staining based flow cytometric method; assay type: functional
How it was run: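 Cells exposed 48 h to 2.5 or 5 μM, PBS-washed, fixed in 70% ethanol at 4 °C overnight, centrifuged, RNase treated 37 °C 30 min, then PI stained 30 min in dark; G1/S/G2 distribution by flow cytometry; means ± SD, n = 3.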

[11] = test system: SMMC-7721; assay: Induction of apoptosis in human SMMC7721 cells assessed as necrotic cells at 2.5 uM after 48 hrs by Annexin-V-FITC/propidium iodide staining based flow cytometric method (reference value: 0.82%); assay type: functional
[12] = test system: SMMC-7721; assay: Down regulation of MAGP2 mRNA expression in human SMMC7721 cells at 8 uM by RT-qPCR analysis; assay type: functional, cell-based; how it was run: as §1
[13] = test system: SMMC-7721; assay: Down regulation of TSPAN8 mRNA expression in human SMMC7721 cells at 8 uM by RT-qPCR analysis; assay type: functional, cell-based; how it was run: as §1
[14] = test system: SMMC-7721; assay: Antimetastatic activity against human SMMC7721 cells assessed as reduction in cell migration at 0.5 to 2 uM after 48 hrs by crystal violet staining based fluorescence microscopic analysis; assay type: functional
How it was run: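 Migration through uncoated Transwell filter (8 μm pore): 2 × 10^4 cells in serum-free RPMI on upper side, treated 0.5, 1 or 2 μM for 48 h; lower chamber 10% FBS medium. Upper-surface cells removed by swab; underside cells crystal violet stained and scored in five random fields under fluorescence microscope. Paclitaxel 100 nM positive control; n = 3.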

[15] = test system: SMMC-7721; assay: Down regulation of CEACAM7 mRNA expression in human SMMC7721 cells at 8 uM by RT-qPCR analysis; assay type: functional, cell-based; how it was run: as §1
[16] = test system: SMMC-7721; assay: Down regulation of COX1 mRNA expression in human SMMC7721 cells at 8 uM by RT-qPCR analysis; assay type: functional, cell-based; how it was run: as §1
[17] = test system: SMMC-7721; assay: Induction of apoptosis in human SMMC7721 cells assessed as late apoptotic cells at 5 uM after 48 hrs by Annexin-V-FITC/propidium iodide staining based flow cytometric method (reference value: 1.17%); assay type: functional
[18] = test system: SMMC-7721; assay: Cytotoxicity against human SMMC7721 cells assessed as reduction in cell viability after 48 hrs by MTT assay; assay type: functional, cell-based; details: SMMC-7721, 48 h
How it was run: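 MTT viability: 5 × 10^4 cells/well seeded, cultured overnight, treated with graded concentrations 48 h; MTT (5 mg/mL stock) added 4 h, formazan dissolved in DMSO, absorbance read at 490 nm.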

[19] = test system: SMMC-7721; assay: Induction of apoptosis in human SMMC7721 cells after 48 hrs by Annexin-V-FITC/propidium iodide staining based flow cytometric method; assay type: functional, cell-based
[20] = test system: SMMC-7721; assay: Induction of apoptosis in human SMMC7721 cells assessed as live cells at 2.5 uM after 48 hrs by Annexin-V-FITC/propidium iodide staining based flow cytometric method (reference value: 95.75%); assay type: functional
[21] = test system: SMMC-7721; assay: Induction of apoptosis in human SMMC7721 cells assessed as late apoptotic cells at 10 uM after 48 hrs by Annexin-V-FITC/propidium iodide staining based flow cytometric method (reference value: 1.17%); assay type: functional
[22] = test system: SMMC-7721; assay: Induction of apoptosis in human SMMC7721 cells assessed as necrotic cells at 5 uM after 48 hrs by Annexin-V-FITC/propidium iodide staining based flow cytometric method (reference value: 0.82%); assay type: functional
[23] = test system: SMMC-7721; assay: Induction of apoptosis in human SMMC7721 cells assessed as live cells at 5 uM after 48 hrs by Annexin-V-FITC/propidium iodide staining based flow cytometric method (reference value: 95.75%); assay type: functional
[24] = test system: SMMC-7721; assay: Induction of apoptosis in human SMMC7721 cells assessed as early apoptotic cells at 5 uM after 48 hrs by Annexin-V-FITC/propidium iodide staining based flow cytometric method (reference value: 2.27%); assay type: functional
[25] = test system: SMMC-7721; assay: Induction of apoptosis in human SMMC7721 cells assessed as necrotic cells at 10 uM after 48 hrs by Annexin-V-FITC/propidium iodide staining based flow cytometric method (reference value: 0.82%); assay type: functional
[26] = test system: SMMC-7721; assay: Down regulation of COX2 mRNA expression in human SMMC7721 cells at 8 uM by RT-qPCR analysis; assay type: functional, cell-based; how it was run: as §1

O=C1C=CC(=C(c2ccc(O)cc2)c2c(-c3ccc(O)cc3)ccc(CO)c2C#Cc2ccc(OCc3ccc(-c4ccc(O)cc4)c(C(=C4C=CC(=O)C=C4)c4ccc(O)cc4)c3C#Cc3ccc(O)cc3)cc2)C=C1
Activity [1]: 11.13%
Activity [2]: Active
Activity [3]: 21.22%
fold change (FC) [4]: 0.39
fold change (FC) [5]: 0.42
Activity [6]: Active
fold change (FC) [7]: 0.53
Activity [8]: 47.83%
Activity [9]: 5.4%
Activity [10]: Active
Activity [11]: 0.89%
Activity [12]: Active
Activity [13]: Active
Activity [14]: Active
Activity [15]: Active
Activity [16]: Active
Activity [17]: 32.3%
IC50 [18]: 9 µM
Activity [19]: Dose-dependent effect
Activity [20]: 82.58%
Activity [21]: 29.8%
Activity [22]: 1.54%
Activity [23]: 58.59%
Activity [24]: 7.57%
Activity [25]: 1.15%
Activity [26]: Active

From ChEMBL document CHEMBL4138183, “Diselaginellin B, an Unusual Dimeric Molecule from Selaginella pulvinata, Inhibited Metastasis and Induced Apoptosis of SMMC-7721 Human Hepatocellular Carcinoma Cells” (J Nat Prod, 2017)
